From ChEMBL document CHEMBL4513216, “Probing the Open Global Health Chemical Diversity Library for Multistage-Active Starting Points for Next-Generation Antimalarials” (ACS Infect Dis, 2020)

Experiment: Toxicity liver stage against HepG2, at 10uM
Type: cell-based
Set-up: test concentration 10 uM, cell line HepG2-A16-CD81EGFP
Conditions: human, HepG2-A16-CD81EGFP cells; read-out: INHIBITION
Procedure, shortened: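 Uninfected HepG2-A16-CD81EGFP cells, 3 × 10^3 per well, 1536-well, plated on prespotted compound at 10 μM final, parasite-free screening media added to match infected plates; puromycin 10 μM positive, DMSO 0.5% negative; run in parallel with 48 h PbLuc assay at 37 °C, 5% CO2; viability by CellTiter-Glo luminescence, normalized to controls.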

| SMILES | cytotoxicity at 10 µM [%] |
| --- | --- |
| CC(c1ccc(F)cc1)N1CCN(Cc2ccc(C#N)cc2)CC1 (stereo unspecified) | -6.17 |
| O=C(NC[C@H]1OC[C@@H](NCc2ccc(F)cc2)[C@@H]1O)c1ccncc1 | 7.2 |
| CCCN(CCC)CCNc1c(-c2ccccc2)c(=O)c1=O | -82.1 |
| CCCS(=O)(=O)N1CC(=O)N(Cc2cccc(OC)c2OC)CC(O)C1 (stereo unspecified) | -12.9 |
| Cc1ccccc1C(=O)N1CC2(COC(C)(C)OC2)C1 | 4.56 |
| CC(=O)c1c(C)nn(S(=O)(=O)c2ccccc2)c1C | -0.305 |
| C[C@H](NC(=O)C1CC1)c1nc2cc(-c3ccc(F)cc3)ncn2n1 | -23 |
| CC(C)(C)C(=O)N1CCCC(c2ncncc2-c2ccncc2)C1 (stereo unspecified) | 4.03 |
| COCC(=O)N1CCC(c2cc3n(n2)[C@@H](C(F)(F)F)C[C@@H](C)N3)CC1 | -26.5 |
| CCC(=O)N1CCC(Cc2cc(Nc3ncccn3)ncn2)CC1 | -4.05 |
| CN(C(=O)CSc1ncc[nH]1)c1ccccc1 | 11.1 |
| O=c1cc(CN(CCO)C2CC2)nc2ccc(Cl)cn12 | 14.7 |
| Cc1nc(NS(=O)(=O)c2cc(C)c(Br)cc2C)no1 | 5.42 |
| O=C(c1ccccc1)N1CCN(C2CCc3ccc(F)cc32)CC1 (stereo unspecified) | 11.1 |
| COc1ccc(OC)c(C(=O)Nc2cccnc2-n2cncn2)c1 | -17 |
| Cc1nc(-c2ccc(S(=O)(=O)N3CCSCC3)cc2)co1 | 5.18 |
| N#Cc1cccc(-c2ncnn2CC2(O)CCCCC2)c1 | 8.83 |
| Cc1ccc(CNC(=O)N2CCOCC2C2CC2)cc1F (stereo unspecified) | 10.4 |
| Cn1cccc1CNCc1nnc2n1CCCC2C(F)(F)F (stereo unspecified) | -7.53 |
| CCOc1ccccc1NC(C)C(=O)N(C)Cc1cccc(F)c1 (stereo unspecified) | 12.1 |
| c1nc(N2CCOC(Cn3cncn3)C2)c2sccc2n1 (stereo unspecified) | 16.7 |

| SMILES | cytotoxicity at 10 µM [%] |
| --- | --- |
| Cc1cc2cc(CNC3CCN(S(C)(=O)=O)CC3)oc2cc1C | -0.779 |
| CCN(CC(=O)Nc1c(C)n[nH]c1C)CC(O)c1ccc(C)cc1 (stereo unspecified) | -2.86 |
| Cc1n[nH]c(C2CN(CCCOc3ccc(F)cc3)CCO2)n1 (stereo unspecified) | -5.76 |
| CN(Cc1ccccc1NCc1ncc[nH]1)C(=O)c1cccs1 | -3.21 |
| CN(CC(O)C1CC1)C(=O)c1ccc(-c2nc(C3CC3)no2)cc1 (stereo unspecified) | -3.45 |
| COc1cccc(S(=O)(=O)CCNCCn2cccn2)c1 | -4.96 |
| O=C(CCN1CCOCC1)Nc1cccc(CNCc2cccs2)c1 | 5.04 |
| Cc1ccccc1CS(=O)(=O)CC(=O)N(C)Cc1ccccc1 | 2.84 |
| COCc1nc(C(=O)N2CCN(Cc3cc(C)on3)CC2)cs1 | -15 |
| Cc1nc(CN2CCC23CCN(Cc2ccco2)CC3)cs1 | -114 |
| O=C1CC[C@@H]2[C@@H](CCN2S(=O)(=O)C2CC2)N1CC1CC1 | -79.4 |
| Cn1c2c(ccc1=O)CC(NC(=O)c1ccsc1)CC2 (stereo unspecified) | -1.87 |
| CCN1CCOCC2(C1)CN(C(=O)c1c(C)noc1C)CCO2 (stereo unspecified) | 13.8 |
| CN(C)CCOCc1cncc2c1CCN(C(=O)c1cscn1)C2 | -102 |
| CC(C)n1c2ccccc2c2c1cc(C(=O)N(C)C)n2S(C)(=O)=O | -90.8 |
| Cc1ccccc1N1CCCN(C(=O)CCc2nncn2C)CC1 | 3.82 |
| CC(C)(C(=O)NCC1CCN(Cc2ccccn2)C1)c1ccccc1 (stereo unspecified) | -3.09 |
| Cc1cc(C)n(CC(C)Nc2nc(-c3ccncc3)nc3c2CNC3)n1 (stereo unspecified) | -1.75 |
| c1cnn(CC2CCN(c3nc(C4CC4)nc4c3CCNCC4)CC2)c1 | -2.84 |
| CCN(CC)c1ncccc1CNCc1ccc(Cl)s1 | 10.6 |
| Cc1nn(C2CCCC2)c2nc(C(C)(C)CN3CCN(C)CC3)[nH]c12 | -6.61 |

| SMILES | cytotoxicity at 10 µM [%] |
| --- | --- |
| N#CC1CCCN(S(=O)(=O)c2ccc(C(=O)NCC(F)F)cc2)C1 (stereo unspecified) | 6.74 |
| CCN(CCOC)C(=O)CCc1scnc1C | -15.8 |
| CN(CCCc1cnn(C)c1)Cc1cc2n(n1)CCCNC2 | 6.49 |
| CCn1c(C)nnc1SCCNC(=O)c1cnc(N(C)C)nc1C | 6.9 |
| CCOc1ncccc1Cn1cc(-c2ccc(CO)o2)nn1 | -1.91 |
| Cc1[nH]c2c(F)cccc2c1CC(=O)N1CCC(NS(C)(=O)=O)CC1 | 7.58 |
| CCc1nc(N2CCCC(CCCOC)C2)c2cnn(C)c2n1 (stereo unspecified) | 6.46 |
| Cc1nn(C)cc1-c1ccnc(N(C)Cc2ccon2)n1 | -8.71 |
| C=C(C)COc1ccccc1CN1CCCC(C(=O)NCCCO)C1 (stereo unspecified) | 7.36 |
| Cc1ccc(F)cc1-n1c(CN(C)S(C)(=O)=O)n[nH]c1=O | 2.19 |
| Fc1ccccc1CN1CCCC(NC2CCOCC2)C1 (stereo unspecified) | 6.56 |
| CCCC(=O)Nc1cc2c(cc1OC)NC(=O)CC2c1ccc(CC)o1 (stereo unspecified) | 2.01 |
| CSCCNC(=O)c1coc(COc2ccc(F)cc2)n1 | 1.75 |
| CC1CN(S(=O)(=O)c2ccc(C(=O)NCC(F)F)cc2)CCCO1 (stereo unspecified) | 4.05 |
| COc1cccc(C(=O)Nc2ccc(OC3CCN(C)CC3)cc2)c1 | -6.88 |
| CCSc1nsc(NC(=O)COc2ccc3c(c2)OCO3)n1 | 2.03 |
| CN(C)S(=O)(=O)N1CCCC(CCC(=O)Nc2ccc(Cl)cc2)C1 (stereo unspecified) | -12.5 |
| Cc1nc(C)c(C(=O)N2CCc3[nH]nc(COc4ccccc4)c3C2)s1 | -3.09 |
| COCCN1CCN(C(C(=O)O)c2ccc(SC)cc2)CC1 (stereo unspecified) | 1.75 |
| Cc1nc(CNCc2c(C(C)C)nn(C)c2N2CCOCC2)cs1 | -2.51 |
| Cc1nc2n(n1)CC(NCc1cc(Cl)c3c(c1)OCCCO3)CC2 (stereo unspecified) | -4.15 |

| SMILES | cytotoxicity at 10 µM [%] |
| --- | --- |
| COc1cc(CNCc2ccc(C(C)O)cc2)cc2c1OCO2 (stereo unspecified) | -9.78 |
| Cc1noc(CN2CCC(c3ccnn3CCO)CC2)n1 | -9.62 |
| Cn1c(CN2CCCC2c2noc(C3CC3)n2)cc(=O)n(C)c1=O (stereo unspecified) | 4.04 |
| Cc1cnn(CC2CCCCN2C(=O)CN(C)C2CC2)c1 (stereo unspecified) | -1.23 |
| CNS(=O)(=O)c1cccc(CNC(=O)c2c(C)oc(C)c2C)c1 | -1.3 |
| CN(C)[C@@H]1CN(Cc2ccccc2O)C[C@H]1c1cn(C)c2ccccc12 | 6.6 |
| Cc1nn(CCC#N)c(C)c1CCC(=O)N(C)C | -7.33 |
| CN(C)C(=O)N1CCC2(CC1)CNc1ccc(F)cc12 | 8.88 |
| Cc1nc2c(c(NC(C)C)n1)CCN(C(=O)c1ccno1)CC2 | 7.77 |
| Cc1ccc(CN2C[C@@H]3CCCO[C@@H]3[C@H](NC(=O)CC3CC3)C2)s1 | 19.9 |
| CC(=O)N1CCO[C@@H]2CN(S(=O)(=O)c3cccnc3)C[C@@H]2C1 | 3.02 |
| O=C(c1ccco1)N1C[C@H]2CCCN(CC3CCOCC3)[C@H]2C1 | -0.285 |
| Cc1noc(C)c1CN1CCO[C@H]2CN(Cc3ccc(F)cc3)C[C@H]21 | 1.96 |
| Cc1nc(C2(O)CCCNCC2)sc1CCOc1ccccc1 (stereo unspecified) | -28.5 |
| CN1C(=O)C2(CCNCC2)c2cc(F)ccc21 | -115 |
| O=C1CC[C@H]2[C@H](CCN2c2ncc(F)cn2)N1c1ccccc1 | 5.86 |
| Cc1cccc(N2CC[C@@H]3CN(C(=O)c4ccco4)CCO[C@@H]3C2)n1 | 10.5 |
| CN1[C@@H]2CC[C@H]1CN(c1cc(Sc3cccs3)nc(N)n1)CC2 | -8.02 |
